ChEMBL document CHEMBL1126018, “Syntheses and 5-HT2 antagonist activity of bicyclic 1,2,4-triazol-3(2H)-one and 1,3,5-triazine-2,4(3H)-dione derivatives” (J Med Chem, 1992)

Experiments:
[1] = target: T1, Serotonin 2 (5-HT2) receptor (Rattus norvegicus, UniProt P30994+P08909+P14842); test: In vitro antagonistic activity tested against the contraction induced by 5-HT through 5-hydroxytryptamine 2 receptor in rat thoracic aortic strips; type: functional
Mus musculus [2] = test: The inhibition of compound was measured for 8 min in head twitches of mice induced by 5-HTP(100 mg/kg, ip) at the dose of 0.1 mg/kg; type: functional
In short: (§1)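 Mice received drug orally 1 h before 5-HTP (100 mg/kg ip). Head twitches were counted for 5 or 8 min, starting 30 min after 5-HTP. Results are % inhibition versus controls (n = 6), with n = 4 per treated dose.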

[3] = target: T2, Serotonin 2 (5-HT2) receptor (Rattus norvegicus) (UniProt P30994+P08909+P14842); test: In vivo inhibitory activity of 3 mg/kg compound in rats against elevation of BP caused by 5-HT (300 ug/kg, iv) through 5-hydroxytryptamine 2 receptor 1 hr after oral administration; type: functional, organism-based; parameters: dose 3 mg/kg
In short: (§2)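 Male SD rats anesthetized with urethane (1 g/kg ip) plus alpha-chloralose (80 mg/kg ip). Carotid arterial catheter to a pressure transducer, venous catheter for injection. After oral drug or vehicle, 5-HT 300 μg/kg iv. The pressor phase following the brief hypotensive phase was measured and expressed as % inhibition, mean ± SEM.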

[4] = target: T3, Adrenergic receptor alpha-1 (Rattus norvegicus) (UniProt P15823+P23944+P43140); test: In vivo inhibitory activity in rats against elevation of blood pressure caused by phenylephrine (30 ug/kg, iv) through Alpha-1 adrenergic receptor, after 1 hr oral administration at dose of 10 mg/kg; type: functional, organism-based; parameters: dose 10 mg/kg
In short: (§3)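 Male SD rats under urethane (1 g/kg ip) and alpha-chloralose (80 mg/kg ip). Blood pressure recorded via carotid catheter and transducer, iv dosing via venous catheter. After oral drug or vehicle, phenylephrine 30 μg/kg iv. The pressor rise was expressed as % inhibition, mean ± SEM.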

[5] = target: T4, Adrenergic receptor alpha-1 (Rattus norvegicus, UniProt P15823+P23944+P43140); test: In vitro antagonistic activity tested against the contraction induced by phenylephrine through Alpha-1 adrenergic receptor in rat thoracic aortic strips; type: functional
T4 sequence (P15823 whole entry): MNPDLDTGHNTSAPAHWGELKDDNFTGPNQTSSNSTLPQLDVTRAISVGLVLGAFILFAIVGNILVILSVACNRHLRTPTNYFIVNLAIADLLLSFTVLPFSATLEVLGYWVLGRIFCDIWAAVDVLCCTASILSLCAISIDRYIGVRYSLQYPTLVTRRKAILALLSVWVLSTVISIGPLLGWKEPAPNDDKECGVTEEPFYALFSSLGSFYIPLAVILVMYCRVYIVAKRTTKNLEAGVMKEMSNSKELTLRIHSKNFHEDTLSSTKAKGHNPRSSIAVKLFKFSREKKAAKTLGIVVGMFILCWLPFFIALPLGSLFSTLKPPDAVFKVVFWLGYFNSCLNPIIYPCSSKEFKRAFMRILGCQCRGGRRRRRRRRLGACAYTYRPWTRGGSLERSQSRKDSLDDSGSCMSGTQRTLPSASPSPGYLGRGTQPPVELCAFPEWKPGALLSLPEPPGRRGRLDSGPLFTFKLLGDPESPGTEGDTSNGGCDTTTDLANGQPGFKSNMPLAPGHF
T4 sequence (P23944 whole entry): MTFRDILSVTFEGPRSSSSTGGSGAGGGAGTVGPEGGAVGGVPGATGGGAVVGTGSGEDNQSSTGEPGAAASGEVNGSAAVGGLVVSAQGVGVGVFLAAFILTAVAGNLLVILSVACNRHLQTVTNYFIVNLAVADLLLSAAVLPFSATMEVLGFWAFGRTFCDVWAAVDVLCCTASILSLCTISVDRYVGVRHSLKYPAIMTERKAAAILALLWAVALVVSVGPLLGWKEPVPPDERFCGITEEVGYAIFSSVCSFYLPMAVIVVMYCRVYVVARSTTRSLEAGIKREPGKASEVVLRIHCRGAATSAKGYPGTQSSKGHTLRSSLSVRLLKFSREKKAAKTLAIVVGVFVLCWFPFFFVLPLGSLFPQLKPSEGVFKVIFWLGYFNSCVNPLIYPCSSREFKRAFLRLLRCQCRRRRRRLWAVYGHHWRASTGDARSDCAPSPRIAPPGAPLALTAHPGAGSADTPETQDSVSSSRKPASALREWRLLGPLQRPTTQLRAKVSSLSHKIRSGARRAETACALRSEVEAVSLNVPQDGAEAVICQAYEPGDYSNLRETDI
T4 sequence (P43140 whole entry): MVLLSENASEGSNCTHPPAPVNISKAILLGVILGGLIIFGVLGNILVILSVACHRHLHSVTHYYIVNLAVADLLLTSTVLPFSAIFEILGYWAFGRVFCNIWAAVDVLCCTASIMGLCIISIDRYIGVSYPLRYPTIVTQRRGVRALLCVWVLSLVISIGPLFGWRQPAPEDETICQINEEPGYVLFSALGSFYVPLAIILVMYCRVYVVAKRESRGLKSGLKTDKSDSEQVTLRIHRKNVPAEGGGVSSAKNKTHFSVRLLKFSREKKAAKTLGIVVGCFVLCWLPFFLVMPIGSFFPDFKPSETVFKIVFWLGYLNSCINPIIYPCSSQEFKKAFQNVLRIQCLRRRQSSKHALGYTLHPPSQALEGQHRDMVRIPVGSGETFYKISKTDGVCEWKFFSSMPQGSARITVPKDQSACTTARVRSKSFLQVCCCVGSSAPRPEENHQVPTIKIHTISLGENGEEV
In short: (§4)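 Rat thoracic aortic strips, isometric tension; equilibrated 120 min, primed with 60 mM KCl. Cumulative phenylephrine (0.01-10 μM) curve, wash, 1 h later second cumulative curve with test drug present. pA2 from the concentration-response curves where blockade is competitive (otherwise noncompetitive); single determination.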

[6] = target: T2, Serotonin 2 (5-HT2) receptor (Rattus norvegicus); test: In vivo inhibitory activity of 10 mg/kg compound in rats against elevation of BP caused by 5-HT (300 ug/kg, iv) through 5-hydroxytryptamine 2 receptor 3h after oral administration; type: functional, organism-based; parameters: dose 10 mg/kg; in short: as §2
[7] = target: T2, Serotonin 2 (5-HT2) receptor (Rattus norvegicus); test: (§5) In vitro antagonistic activity against the contraction induced by 5-HT through 5-hydroxytryptamine 2 receptor in rat thoracic aortic strips; type: functional; conditions: concentration not given here
In short: as §4, with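 “5-HT (0.1-100” for “phenylephrine (0.01-10”, “cumulative 5-HT” for “cumulative”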

[8] = target: T2, Serotonin 2 (5-HT2) receptor (Rattus norvegicus); test: In vivo inhibitory activity of 3 mg/kg compound in rats against elevation of BP caused by 5-HT (300 ug/kg, iv) through 5-hydroxytryptamine 2 receptor 3h after oral administration; type: functional, organism-based; parameters: dose 3 mg/kg; in short: as §2
Mus musculus [9] = test: The inhibition of compound was measured for 5 min in head twitches of mice induced by 5-HTP(100 mg/kg, ip) at the dose of 10 mg/kg; type: functional; in short: as §1
Mus musculus [10] = test: The inhibition of compound was measured for 8 min in head twitches of mice induced by 5-HTP(100 mg/kg, ip) at the dose of 1 mg/kg; type: functional; in short: as §1
Mus musculus [11] = test: The inhibition of compound was measured for 8 min in head twitches of mice induced by 5-HTP(100 mg/kg, ip) at the dose of 0.3 mg/kg; type: functional; in short: as §1
[12] = target: T3, Adrenergic receptor alpha-1 (Rattus norvegicus); test: In vivo inhibitory activity in rats against elevation of blood pressure caused by phenylephrine (30 ug/kg, iv) through alpha-1 receptor after 1 hr of oral administration at the dose of 10 mg/kg; type: functional, organism-based; parameters: dose 10 mg/kg; in short: as §3
Mus musculus [13] = test: The inhibition of compound was measured for 5 min in head twitches of mice induced by 5-HTP(100 mg/kg, ip) at the dose of 3 mg/kg; type: functional; in short: as §1
[14] = target: T1, Serotonin 2 (5-HT2) receptor; test: In vitro antagonistic activity against the contraction induced by 5-HT through 5-HT2 receptor in rat thoracic aortic strips; type: functional
In short: as §4, with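 “5-HT (0.1-100” for “phenylephrine (0.01-10”, “cumulative 5-HT” for “cumulative”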

[15] = target: T2, Serotonin 2 (5-HT2) receptor (Rattus norvegicus); test: In vivo inhibitory activity of 10 mg/kg compound in rats against elevation of BP caused by 5-HT (300 ug/kg, iv) through 5-hydroxytryptamine 2 receptor 1 hr after oral administration; type: functional, organism-based; parameters: dose 10 mg/kg; in short: as §2
Mus musculus [16] = test: The inhibition of compound was measured for 5 min in head twitches of mice induced by 5-HTP(100 mg/kg, ip) at the dose of 1 mg/kg; type: functional; in short: as §1
[17] = target: T1, Serotonin 2 (5-HT2) receptor; test: as §5; type: functional
In short: as §4, with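 “5-HT (0.1-100” for “phenylephrine (0.01-10”, “cumulative 5-HT” for “cumulative”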

[18] = target: T3, Adrenergic receptor alpha-1 (Rattus norvegicus); test: In vivo inhibitory activity in rats against elevation of blood pressure caused by phenylephrine (30 ug/kg, iv) through Alpha-1 adrenergic receptor after 1 hr of oral administration at the dose of 10 mg/kg; type: functional, organism-based; parameters: dose 10 mg/kg; in short: as §3
[19] = target: T4, Adrenergic receptor alpha-1; test: In vitro antagonistic activity against the contraction induced by phenylephrine through alpha-1 receptor in rat thoracic aortic strips; type: functional; in short: as §4
[20] = target: T3, Adrenergic receptor alpha-1 (Rattus norvegicus); test: In vitro antagonistic activity against the contraction induced by phenylephrine through Alpha-1 adrenergic receptor in rat thoracic aortic strips; type: functional; conditions: concentration not given here; in short: as §4
[21] = target: T3, Adrenergic receptor alpha-1 (Rattus norvegicus); test: In vivo inhibitory activity in rats against elevation of blood pressure caused by phenylephrine (30 ug/kg, iv) through alpha-1 receptor after 3h of oral administration at the dose of 10 mg/kg; type: functional, organism-based; parameters: dose 10 mg/kg; in short: as §3
[22] = system: Serotonin 2 (5-HT2) receptor (Rattus norvegicus); test: In vivo inhibitory activity in rats against elevation of blood pressure caused by 5-HT (300 ug/kg, iv) through 5-HT2 receptor after 3h of oral administration at the dose of 3 mg/kg
Mus musculus [23] = test: The inhibition of compound was measured for 5 min in head twitches of mice induced by 5-HTP(100 mg/kg, ip) at the dose of 30 mg/kg; type: functional; in short: as §1

T2 sequence (P08909 whole entry, looked up): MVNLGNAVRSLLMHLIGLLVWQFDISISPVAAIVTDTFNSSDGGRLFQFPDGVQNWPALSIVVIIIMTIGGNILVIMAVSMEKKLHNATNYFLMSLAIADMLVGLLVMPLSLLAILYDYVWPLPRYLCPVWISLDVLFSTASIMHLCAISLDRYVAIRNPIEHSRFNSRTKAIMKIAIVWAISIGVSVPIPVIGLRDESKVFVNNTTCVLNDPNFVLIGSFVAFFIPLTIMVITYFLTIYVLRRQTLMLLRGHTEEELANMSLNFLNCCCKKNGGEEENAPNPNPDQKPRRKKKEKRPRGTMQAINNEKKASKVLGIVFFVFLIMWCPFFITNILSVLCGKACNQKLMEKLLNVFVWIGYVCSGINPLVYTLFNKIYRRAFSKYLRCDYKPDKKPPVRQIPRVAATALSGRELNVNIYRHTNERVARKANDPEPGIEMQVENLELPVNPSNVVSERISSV
T2 sequence (P14842 whole entry, looked up): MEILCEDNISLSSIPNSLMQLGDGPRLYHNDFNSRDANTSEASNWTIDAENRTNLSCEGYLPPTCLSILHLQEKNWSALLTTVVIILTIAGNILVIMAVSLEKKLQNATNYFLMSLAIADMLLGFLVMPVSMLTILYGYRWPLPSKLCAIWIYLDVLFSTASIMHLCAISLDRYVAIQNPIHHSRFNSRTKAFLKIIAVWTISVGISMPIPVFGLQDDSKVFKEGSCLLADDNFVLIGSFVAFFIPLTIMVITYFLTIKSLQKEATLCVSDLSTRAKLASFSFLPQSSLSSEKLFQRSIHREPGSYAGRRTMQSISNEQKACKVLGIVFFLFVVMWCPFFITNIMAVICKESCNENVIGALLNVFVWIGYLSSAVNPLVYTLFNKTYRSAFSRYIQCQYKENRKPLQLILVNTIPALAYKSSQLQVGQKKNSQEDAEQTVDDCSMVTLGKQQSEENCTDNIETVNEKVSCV
T2 sequence (P30994 whole entry, looked up): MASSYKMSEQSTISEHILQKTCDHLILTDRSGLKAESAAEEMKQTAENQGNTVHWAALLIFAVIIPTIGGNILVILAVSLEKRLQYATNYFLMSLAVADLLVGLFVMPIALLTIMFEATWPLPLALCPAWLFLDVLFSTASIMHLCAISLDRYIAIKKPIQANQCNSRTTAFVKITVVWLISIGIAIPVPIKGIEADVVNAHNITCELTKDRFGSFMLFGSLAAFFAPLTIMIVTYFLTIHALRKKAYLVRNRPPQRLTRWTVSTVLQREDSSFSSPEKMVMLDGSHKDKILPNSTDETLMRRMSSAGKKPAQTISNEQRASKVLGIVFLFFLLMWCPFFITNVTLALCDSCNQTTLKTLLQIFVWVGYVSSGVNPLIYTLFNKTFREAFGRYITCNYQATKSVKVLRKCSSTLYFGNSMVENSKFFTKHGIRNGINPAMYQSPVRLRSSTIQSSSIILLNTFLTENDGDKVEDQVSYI

| Structure (SMILES) | pA2 [1] | inhibition [3] [%] | pA2 [5] | inhibition [6] [%] | inhibition [7] [%] | inhibition [8] [%] | inhibition [15] [%] | inhibition in vivo at 0.1 mg/kg (Mus musculus [2]) [%] | inhibition [4] [%] | inhibition in vivo at 10 mg/kg (Mus musculus [9]) [%] | inhibition in vivo at 1 mg/kg (Mus musculus [10]) [%] | inhibition in vivo at 0.3 mg/kg (Mus musculus [11]) [%] | inhibition [12] [%] | inhibition in vivo at 3 mg/kg (Mus musculus [13]) [%] | also measured |
| --- | --- | --- | --- | --- | --- | --- | --- | --- | --- | --- | --- | --- | --- | --- | --- |
| O=c1n(CCN2CCC(=C(c3ccc(F)cc3)c3ccc(F)cc3)CC2)nc2ccccn12 | – | – | 6.6 | – | – | – | 58 | – | 6 | – | – | – | – | – | pA2 [14]: 7 |
| O=C(c1ccc(Cl)cc1)C1CCN(CCn2nc3n(c2=O)CCCC3)CC1 | – | – | 7.2 | – | – | – | 83 | – | 16 | – | – | – | – | – | pA2 [17]: 7.2 |
| O=c1n(CCN2CCC(=C(c3ccc(F)cc3)c3ccc(F)cc3)CC2)nc2n1CCCC2 | 8.6 | 76 | – | 87 | 96 | 78 | – | – | – | 55 | – | – | – | 13 | inhibition [18]: 14%; pA2 [19]: 7; inhibition [20]: 14%; inhibition [21]: 4%; inhibition [22]: 11%; inhibition in vivo at 30 mg/kg (Mus musculus [23]): 85% |

Continued, in another order:

| pA2 [1] | inhibition [3] [%] | pA2 [5] | inhibition [6] [%] | inhibition [7] [%] | inhibition [8] [%] | inhibition [15] [%] | Structure (SMILES) | inhibition in vivo at 0.1 mg/kg (Mus musculus [2]) [%] | inhibition [4] [%] | inhibition in vivo at 10 mg/kg (Mus musculus [9]) [%] | inhibition in vivo at 1 mg/kg (Mus musculus [10]) [%] | inhibition in vivo at 0.3 mg/kg (Mus musculus [11]) [%] | inhibition [12] [%] | inhibition in vivo at 3 mg/kg (Mus musculus [13]) [%] | also measured |
| --- | --- | --- | --- | --- | --- | --- | --- | --- | --- | --- | --- | --- | --- | --- | --- |
| 8.1 | 93 | 6.9 | 90 | 93 | 83 | – | O=C(c1ccc(F)cc1)C1CCN(CCn2c(=O)nc3n(c2=O)CCCC3)CC1 | 49 | 33 | 80 | 81 | 59 | 33 | 67 | – |
| – | 96 | 7.8 | 100 | – | 84 | – | O=C(c1ccc(F)cc1)C1CCN(CCn2c(=O)[nH]c3ccccc3c2=O)CC1 [KETANSERIN] | 49 | 91 | 100 | 93 | 88 | 91 | 92 | – |
| – | – | 7.5 | – | – | – | – | Cc1nc2sccn2c(=O)c1CCN1CCC(=C(c2ccc(F)cc2)c2ccc(F)cc2)CC1 [RITANSERIN] | – | 7 | 100 | – | – | – | 95 | inhibition in vivo at 1 mg/kg (Mus musculus [16]): 80% |
